From ChEMBL document CHEMBL1123463, “Two stereoisomeric imidazoline derivatives: synthesis and optical and alpha 2-adrenoceptor activities” (J Med Chem, 1986)

Legend:
Rattus norvegicus [1] = assay: Maximal decrease of heart rate calculated as bradycardiac activity after intravenous injection of 5.61ug/kg in rats; type: functional
In short: (§1)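 Anesthetized male normotensive Wistar rats (200-350 g; ip sodium pentobarbitone 75.0 mg/kg), cannulated trachea, kept at ca. 37 °C rectal. Pulse rate recorded continuously; following ~20 min stabilization each rat received one iv dose in saline (1 mL/kg, expressed as hydrochloride). Maximal fall in heart rate measured.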

Rattus norvegicus [2] = assay: Maximal decrease of arterial blood pressure (MAP) after intravenous injection of compound at a dose of 1 ug/kg in rats; type: functional
In short: (§2)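 Male normotensive Wistar rats (200-350 g) anesthetized with ip sodium pentobarbitone 75.0 mg/kg; trachea cannulated, spontaneous breathing, rectal temperature ca. 37 °C. Arterial pressure recorded continuously. After ~20 min stabilization, single iv injection in saline (1 mL/kg; doses as hydrochloride), one injection per animal. Read-out: maximal fall in mean arterial pressure.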

Rattus norvegicus [3] = assay: Maximal decrease of arterial blood pressure (MAP) after intravenous injection of compound at a dose of 10 ug/kg in rats; type: functional; in short: as §2
Rattus norvegicus [4] = assay: Maximal decrease of arterial blood pressure (MAP)after intravenous injection of compound at a dose of 0.561 ug/kg in rats; type: functional; in short: as §2
Rattus norvegicus [5] = assay: Maximal decrease of heart rate calculated as bradycardiac activity after intravenous injection of 10 ug/kg in rats; type: functional; in short: as §1
Rattus norvegicus [6] = assay: Maximal decrease of arterial blood pressure (MAP) after intravenous injection of compound at a dose of 3.16 ug/kg in rats; type: functional; in short: as §2
Rattus norvegicus [7] = assay: Maximal decrease of arterial blood pressure(MAP) after intravenous injection of compound at a dose of 5.61ug/kg in rats; type: functional; in short: as §2
Rattus norvegicus [8] = assay: Maximal decrease of heart rate calculated as bradycardiac activity after intravenous injection of 0.561 ug/kg in rats; type: functional; in short: as §1
[9] = target: T1, Adrenergic receptor alpha-2 (Rattus norvegicus, UniProt P22086+P19328+P22909); assay: Compound was tested for its ability to inhibit specific binding of [3H]clonidine to alpha-2 adrenergic receptor in rat brain; type: tissue-based
T1 sequence (P22086 whole entry): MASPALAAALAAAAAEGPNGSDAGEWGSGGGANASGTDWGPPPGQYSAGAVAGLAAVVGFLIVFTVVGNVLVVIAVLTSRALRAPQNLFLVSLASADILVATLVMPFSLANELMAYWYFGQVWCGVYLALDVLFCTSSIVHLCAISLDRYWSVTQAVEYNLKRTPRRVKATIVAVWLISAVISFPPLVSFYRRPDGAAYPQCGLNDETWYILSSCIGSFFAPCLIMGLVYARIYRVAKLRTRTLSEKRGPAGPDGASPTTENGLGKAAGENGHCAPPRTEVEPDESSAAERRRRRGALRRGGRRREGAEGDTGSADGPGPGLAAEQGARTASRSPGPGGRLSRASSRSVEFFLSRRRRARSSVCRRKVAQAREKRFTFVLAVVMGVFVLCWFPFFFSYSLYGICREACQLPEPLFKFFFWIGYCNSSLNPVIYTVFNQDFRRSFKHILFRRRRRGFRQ
T1 sequence (P19328 whole entry): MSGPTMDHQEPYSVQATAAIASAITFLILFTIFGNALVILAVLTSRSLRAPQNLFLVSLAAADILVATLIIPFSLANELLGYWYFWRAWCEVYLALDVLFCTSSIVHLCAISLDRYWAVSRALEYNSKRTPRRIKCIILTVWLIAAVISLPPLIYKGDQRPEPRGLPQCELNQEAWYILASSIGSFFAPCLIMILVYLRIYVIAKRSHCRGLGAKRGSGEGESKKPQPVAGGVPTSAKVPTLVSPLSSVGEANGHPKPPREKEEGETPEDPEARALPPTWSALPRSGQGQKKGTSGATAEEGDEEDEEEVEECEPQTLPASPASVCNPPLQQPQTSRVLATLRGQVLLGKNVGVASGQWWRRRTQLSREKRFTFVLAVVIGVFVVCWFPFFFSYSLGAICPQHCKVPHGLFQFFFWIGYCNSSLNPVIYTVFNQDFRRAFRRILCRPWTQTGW
T1 sequence (P22909 whole entry): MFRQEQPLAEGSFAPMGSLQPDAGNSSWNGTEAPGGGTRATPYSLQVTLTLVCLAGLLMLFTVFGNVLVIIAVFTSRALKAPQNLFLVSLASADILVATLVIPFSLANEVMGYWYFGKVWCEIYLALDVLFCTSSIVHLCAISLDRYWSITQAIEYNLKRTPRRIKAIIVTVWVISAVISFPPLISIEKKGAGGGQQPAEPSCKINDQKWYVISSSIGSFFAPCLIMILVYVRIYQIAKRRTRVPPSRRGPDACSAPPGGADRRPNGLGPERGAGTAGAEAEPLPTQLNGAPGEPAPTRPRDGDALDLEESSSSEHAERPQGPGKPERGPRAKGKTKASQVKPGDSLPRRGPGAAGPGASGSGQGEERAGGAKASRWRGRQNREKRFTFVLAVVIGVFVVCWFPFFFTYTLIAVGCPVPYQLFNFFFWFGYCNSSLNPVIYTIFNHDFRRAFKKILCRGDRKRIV

Rattus norvegicus [10] = assay: Maximal decrease of heart rate calculated as bradycardiac activity after intravenous injection of 1 ug/kg in rats; type: functional; in short: as §1
Rattus norvegicus [11] = assay: Maximal decrease of heart rate calculated as bradycardiac activity after intravenous injection of 3.16 ug/kg in rats; type: functional; in short: as §1
[12] = target: T1, Adrenergic receptor alpha-2; assay: Compound was tested for its ability to inhibit specific binding of [3H]clonidine to alpha-2-adrenoceptor in rat brain; type: tissue-based

## CC(Oc1c(Cl)cccc1Cl)C1=NCCN1.Cl (racemic) [LOFEXIDINE HYDROCHLORIDE]
Rattus norvegicus [1]
  Heart rate: -132
Rattus norvegicus [2]
  MAP: -26.8 mmHg
Rattus norvegicus [3]
  MAP: -54.2 mmHg
Rattus norvegicus [4]
  MAP: -22.6 mmHg
Rattus norvegicus [5]
  Heart rate: -138
Rattus norvegicus [6]
  MAP: -37.6 mmHg
Rattus norvegicus [7]
  MAP: -48.8 mmHg
Rattus norvegicus [8]
  Heart rate: -52
[9]
  IC50: 7.25 nM
Rattus norvegicus [10]
  Heart rate: -83
Rattus norvegicus [11]
  Heart rate: -137

## CC(Oc1c(Cl)cccc1Cl)C1=NCCN1.Cl (single isomer, unassigned; (+)) [LOFEXIDINE HYDROCHLORIDE]
Rattus norvegicus [2]
  MAP: -7.4 mmHg
Rattus norvegicus [3]
  MAP: -10.6 mmHg
Rattus norvegicus [5]
  Heart rate: -61
Rattus norvegicus [6]
  MAP: -11.7 mmHg
Rattus norvegicus [10]
  Heart rate: -7
[12]
  IC50: 43 nM
Rattus norvegicus [11]
  Heart rate: -36

## CC(Oc1c(Cl)cccc1Cl)C1=NCCN1.Cl (stereo in doubt) [LOFEXIDINE HYDROCHLORIDE]
Rattus norvegicus [1]
  Heart rate: -96
Rattus norvegicus [2]
  MAP: -13.8 mmHg
Rattus norvegicus [3]
  MAP: -53 mmHg
Rattus norvegicus [5]
  Heart rate: -134
Rattus norvegicus [6]
  MAP: -29.8 mmHg
Rattus norvegicus [7]
  MAP: -41.6 mmHg
Rattus norvegicus [10]
  Heart rate: -46
[12]
  IC50: 3.6 nM
Rattus norvegicus [11]
  Heart rate: -97
